# Measured values of several laboratories.
# Lines come from different studies, so protocols differ.
# Medium: plasma
SMILES,test system,setting,Tmax [h]
Cc1ccc(C(=O)Nc2ccc(CN3CCN(C)CC3)c(C(F)(F)F)c2)cc1C#Cc1cnc2[nH]ncc2c1,human,"oral, 40 mg, healthy volunteers",8
NS(=O)(=O)OC[C@@H]1C[C@@H](n2ccc3c(N[C@H]4CCc5ccccc54)ncnc32)C[C@@H]1O,human,"intravenous, 15 mg/m², patients",1.13
CC(C)n1c(Nc2cccnc2)nc2cnc(Nc3ccc(N4CCN(C)CC4)cc3)nc21,male human,"oral, 100 mg, single dose, healthy volunteers",1.5
CNC(=O)n1ccc2cc(Oc3ccnc(NC(=O)c4ccc(C5CCN(CCO)CC5)cc4)c3)c(OCCOC)cc21,human,"oral, 35 mg, single dose, fasted, healthy volunteers",3
Cl.[2H]C([2H])([2H])CC(=O)c1cnc(NC(=O)C2CC2)cc1Nc1cccc(-c2ncn(C([2H])([2H])[2H])n2)c1OC,human,"oral, 20 mg, multiple doses, once daily, fasted",2.1
NC(=S)NN=Cc1ncccc1N,human,"oral, 100 mg",0.9
Cn1cc(Nc2nc(N)nc(-c3cccc(-n4ccc5cc(C6CC6)cc(F)c5c4=O)c3CO)n2)cn1,human,"oral, 900 mg, single dose, fasted, suspension",4
COc1ccc([C@@H](O)c2cc(-c3ncnc4cc(N5CCOCC5)ccc34)c(F)cc2Cl)nn1,human,"oral, 400 mg, single dose, patients",1.08
CN1CC[C@@H](c2c(O)cc(O)c3c(=O)cc(-c4ccc(C(F)(F)F)cc4Cl)oc23)[C@@H]1CO,human,"oral, 50 mg, patients",4.1
